These results are taken from ChEMBL document CHEMBL4616711, “Discovery of 2,6-Dimethylpiperazines as Allosteric Inhibitors of CPS1” (ACS Med Chem Lett, 2020).

For data set [1], the target named is T1, Carbamoyl-phosphate synthase [ammonia], mitochondrial (Homo sapiens, UniProt P31327).
T1 sequence (P31327 whole entry): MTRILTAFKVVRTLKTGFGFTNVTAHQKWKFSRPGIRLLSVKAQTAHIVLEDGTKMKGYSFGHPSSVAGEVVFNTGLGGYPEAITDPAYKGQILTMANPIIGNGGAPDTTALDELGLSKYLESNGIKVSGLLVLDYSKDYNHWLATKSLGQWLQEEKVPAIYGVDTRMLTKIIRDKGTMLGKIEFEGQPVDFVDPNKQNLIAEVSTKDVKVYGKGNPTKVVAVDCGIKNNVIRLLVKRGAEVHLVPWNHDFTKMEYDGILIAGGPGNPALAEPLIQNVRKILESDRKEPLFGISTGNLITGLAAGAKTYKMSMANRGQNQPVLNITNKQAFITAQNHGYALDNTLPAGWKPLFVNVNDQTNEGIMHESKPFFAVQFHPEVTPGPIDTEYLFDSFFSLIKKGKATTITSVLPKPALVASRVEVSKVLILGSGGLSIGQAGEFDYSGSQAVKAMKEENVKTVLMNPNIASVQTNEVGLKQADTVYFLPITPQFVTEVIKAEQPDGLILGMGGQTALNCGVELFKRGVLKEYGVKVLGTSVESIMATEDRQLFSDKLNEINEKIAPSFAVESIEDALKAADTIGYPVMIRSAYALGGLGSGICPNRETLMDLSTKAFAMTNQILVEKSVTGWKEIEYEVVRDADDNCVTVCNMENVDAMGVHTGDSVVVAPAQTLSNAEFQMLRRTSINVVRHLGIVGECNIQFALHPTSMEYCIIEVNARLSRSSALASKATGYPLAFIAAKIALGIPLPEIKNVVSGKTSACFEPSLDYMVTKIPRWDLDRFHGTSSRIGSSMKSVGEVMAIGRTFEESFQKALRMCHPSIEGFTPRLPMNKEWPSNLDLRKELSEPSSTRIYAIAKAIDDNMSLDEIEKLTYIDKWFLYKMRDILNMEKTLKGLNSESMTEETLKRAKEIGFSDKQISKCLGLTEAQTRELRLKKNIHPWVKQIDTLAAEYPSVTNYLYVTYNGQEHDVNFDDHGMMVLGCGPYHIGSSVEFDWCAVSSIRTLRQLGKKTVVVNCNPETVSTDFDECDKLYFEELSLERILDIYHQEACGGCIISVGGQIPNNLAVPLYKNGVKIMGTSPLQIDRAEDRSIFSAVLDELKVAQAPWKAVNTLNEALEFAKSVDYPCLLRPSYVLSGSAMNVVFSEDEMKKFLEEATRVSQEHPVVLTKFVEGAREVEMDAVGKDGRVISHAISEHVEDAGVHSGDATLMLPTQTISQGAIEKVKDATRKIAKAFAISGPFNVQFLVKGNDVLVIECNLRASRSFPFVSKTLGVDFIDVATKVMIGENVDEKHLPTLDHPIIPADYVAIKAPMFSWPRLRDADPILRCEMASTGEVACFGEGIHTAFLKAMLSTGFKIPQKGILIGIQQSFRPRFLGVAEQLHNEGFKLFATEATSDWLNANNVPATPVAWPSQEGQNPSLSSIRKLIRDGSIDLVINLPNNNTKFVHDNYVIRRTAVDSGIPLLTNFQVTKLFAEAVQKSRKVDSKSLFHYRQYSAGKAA
Briefly: Allosteric inhibition of His-tagged CPS1 (unknown origin) expressed in baculovirus infected Sf21 insect cells assessed as reduction in ADP level preincubated for 20 mins followed by ATP addition measured after 60 mins by ADP-Glo assay. A digest of the protocol: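 CPS1 activity read as ADP formation in the presence of inhibitor. IC50 taken as the average of at least two experimental replicates (N = 2).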

The target of data set [2] is T1, Carbamoyl-phosphate synthase [ammonia], mitochondrial. Briefly: Inhibition of CPS1 in human pooled hepatocytes assessed as reduction in urea production measured after 16 hrs in presence of NH4Cl by tecan-plate reader analysis. Type of data set: cell-based. The gist of the method: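 Primary human hepatocytes given 10 mM NH4Cl together with compound over a concentration series. Urea secreted into the medium measured after 16 h. IC50 derived from the inhibition of urea production.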

The nature of data set [3]: Clearance in human pooled hepatocytes assessed per million cells at 1 uM measured up to 120 mins by LC-MS/MS analysis. In kind it is ADME, cell-based, Hepatocyte. To be noted: read-out: CLH.
Data set [4] can be described thus: Apparent permeability across apical to basolateral membrane in human Caco2 cells at 5 uM incubated for 2 hrs by LC-MS/MS analysis. Type of data set: ADME, cell-based. To be noted: Caco-2.
Data set [5] in a line: Kinetic solubility in Dulbecco's phosphate buffer saline at pH 7.4 by UPLC analysis. Type of data set: physicochemical. To be noted: Dulbecco's phosphate buffered saline, read-out: Kinetic_solubility.
The target in data set [6] is Multifunctional protein CAD (Homo sapiens, UniProt P27708). The data set can be described thus: Inhibition of CAD (unknown origin) CSP2 activity expressed in Escherichia coli BL21 (DE3) preincubated for 20 mins followed by ATP addition measured after 60 mins by ADP-Glo assay. A general note: In ADP-Glo the light output rises with the ADP produced.
Multifunctional protein CAD, sequence (P27708 whole entry): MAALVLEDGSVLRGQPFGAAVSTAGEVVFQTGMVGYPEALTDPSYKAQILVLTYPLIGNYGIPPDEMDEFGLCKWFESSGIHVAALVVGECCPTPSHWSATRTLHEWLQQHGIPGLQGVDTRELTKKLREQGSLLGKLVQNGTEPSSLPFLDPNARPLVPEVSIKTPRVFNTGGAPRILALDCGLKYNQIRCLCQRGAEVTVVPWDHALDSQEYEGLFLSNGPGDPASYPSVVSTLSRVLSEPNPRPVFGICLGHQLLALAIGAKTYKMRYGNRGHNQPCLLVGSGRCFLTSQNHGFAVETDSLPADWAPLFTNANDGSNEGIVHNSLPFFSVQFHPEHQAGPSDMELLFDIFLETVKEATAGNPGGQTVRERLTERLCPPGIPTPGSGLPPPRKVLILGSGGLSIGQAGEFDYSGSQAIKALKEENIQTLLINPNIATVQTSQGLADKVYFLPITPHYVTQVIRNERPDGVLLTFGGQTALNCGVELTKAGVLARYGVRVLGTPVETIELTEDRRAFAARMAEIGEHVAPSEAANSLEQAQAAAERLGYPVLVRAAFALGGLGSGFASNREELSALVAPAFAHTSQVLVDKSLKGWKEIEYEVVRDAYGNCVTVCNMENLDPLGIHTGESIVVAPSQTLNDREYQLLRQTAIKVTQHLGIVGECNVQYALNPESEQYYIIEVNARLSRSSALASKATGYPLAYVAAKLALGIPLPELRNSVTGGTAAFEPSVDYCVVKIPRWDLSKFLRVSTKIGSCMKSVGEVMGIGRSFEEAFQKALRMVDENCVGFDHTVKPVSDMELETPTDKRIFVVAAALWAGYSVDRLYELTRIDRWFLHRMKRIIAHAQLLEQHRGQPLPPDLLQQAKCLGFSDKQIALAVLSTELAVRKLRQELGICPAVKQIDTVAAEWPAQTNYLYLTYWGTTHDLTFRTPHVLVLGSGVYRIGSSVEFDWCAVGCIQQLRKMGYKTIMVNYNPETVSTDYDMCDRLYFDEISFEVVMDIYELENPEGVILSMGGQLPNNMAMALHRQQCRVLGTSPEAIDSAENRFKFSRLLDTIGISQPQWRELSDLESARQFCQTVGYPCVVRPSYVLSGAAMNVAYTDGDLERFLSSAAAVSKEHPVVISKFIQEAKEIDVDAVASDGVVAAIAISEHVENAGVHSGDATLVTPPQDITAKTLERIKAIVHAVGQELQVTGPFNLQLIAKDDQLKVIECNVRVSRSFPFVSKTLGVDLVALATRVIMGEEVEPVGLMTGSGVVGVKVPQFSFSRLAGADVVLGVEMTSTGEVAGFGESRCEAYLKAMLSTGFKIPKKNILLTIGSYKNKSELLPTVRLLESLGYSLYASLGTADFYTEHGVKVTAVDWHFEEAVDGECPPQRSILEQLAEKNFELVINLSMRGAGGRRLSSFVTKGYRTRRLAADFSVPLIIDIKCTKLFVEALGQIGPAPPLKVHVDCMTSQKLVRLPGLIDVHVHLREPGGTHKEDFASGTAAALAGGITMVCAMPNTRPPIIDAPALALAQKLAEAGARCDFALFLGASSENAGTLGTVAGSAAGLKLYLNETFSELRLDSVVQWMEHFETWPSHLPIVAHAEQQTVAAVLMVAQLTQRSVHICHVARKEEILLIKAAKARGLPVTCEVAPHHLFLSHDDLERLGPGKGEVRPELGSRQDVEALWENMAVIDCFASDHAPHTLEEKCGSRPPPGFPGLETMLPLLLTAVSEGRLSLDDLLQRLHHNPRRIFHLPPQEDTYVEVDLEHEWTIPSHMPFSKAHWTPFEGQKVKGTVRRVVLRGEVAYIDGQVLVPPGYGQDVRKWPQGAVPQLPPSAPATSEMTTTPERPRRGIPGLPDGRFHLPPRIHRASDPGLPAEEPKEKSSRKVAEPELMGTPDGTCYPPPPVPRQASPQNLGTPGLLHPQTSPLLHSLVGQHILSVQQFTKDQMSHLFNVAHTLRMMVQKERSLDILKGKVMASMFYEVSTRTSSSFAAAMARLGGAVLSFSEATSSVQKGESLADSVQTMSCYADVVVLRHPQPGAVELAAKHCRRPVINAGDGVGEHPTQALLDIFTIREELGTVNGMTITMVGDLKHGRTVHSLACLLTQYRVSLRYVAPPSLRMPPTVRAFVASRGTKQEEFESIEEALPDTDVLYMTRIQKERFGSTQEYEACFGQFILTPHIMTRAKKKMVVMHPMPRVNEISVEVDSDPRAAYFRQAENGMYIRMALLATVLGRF

The structures appear in SMILES notation. Converted amounts (≈) assume the structure as drawn. A value given as a limit tells only on which side of the number the result lay.

By IC50 is commonly meant the point on the concentration scale where inhibition reaches its midpoint. On to `COc1ccc(C(=O)C2CCN(C(=O)c3ccc(OC)cc3F)CC2)c(F)c1`, for which the IC50 in data set [1] is 21500 nM.
On the same count and under the same terms, to `COc1ccc(C(=O)N2[C@H](C)CN(C(=O)c3cc(NC(C)=O)ccc3F)C[C@H]2C)c(F)c1` belongs above 66000 nM; to `COc1ccc(C(=O)N2[C@H](C)CN(C(=O)c3cccc(OC)c3F)C[C@H]2C)c(F)c1`, above 66000 nM.
As to `COc1ccc(C(=O)N2[C@H](C)CN(C(=O)c3ccc4cc(C)[nH]c4c3)C[C@H]2C)c(F)c1`, the IC50 in data set [2] (read-out: IC50) was determined as 1000 nM.
Take `COc1ccc(C(=O)N2C[C@@H](C)N(C(=O)c3ccc(OC(C)C)cc3F)[C@H](C)C2)c(F)c1`: the IC50 in data set [1] was found to be 1400 nM.
Turning to `COc1ccc(C(=O)N2CC3CC2CN3C(=O)c2ccc(OC)cc2F)c(F)c1`, the half-maximal inhibitory concentration (IC50) in data set [1] is above 66000 nM.
As to `COc1ccc(C(=O)N2[C@H](C)CN(C(=O)c3ccc4[nH]ccc4c3)C[C@H]2C)c(F)c1`, the IC50 was above 66000 nM in data set [1] and “Not Active” in data set [2].
As for `COc1ccc(C(=O)N2[C@H](C)CN(C(=O)c3cc(OC)ccc3F)C[C@H]2C)c(F)c1`, the IC50 in data set [1] was above 66000 nM.
Regarding `COc1ccc(C(=O)N2CC(C)N(C(=O)c3ccc(OC)cc3F)CC2C)c(F)c1` (stereo not drawn), in data set [1], the IC50 came to 11400 nM.
As for `CCOc1ccc(C(=O)N2[C@H](C)CN(C(=O)c3ccc(OC)cc3F)C[C@H]2C)c(F)c1`, the IC50 in data set [1] came out at 380 nM.
Regarding `COc1ccc(C(=O)N2CCCN(C(=O)c3ccc(OC)cc3F)CC2)c(F)c1`, in data set [1], the concentration for half-maximal inhibition (IC50) was determined as 18900 nM.
As to `COc1ccc(C(=O)N2[C@H](C)CN(C(=O)c3ccc4ccn(C)c4c3)C[C@H]2C)c(F)c1`, the IC50 result in data set [2] is recorded as “Not Active”.
`COc1ccc(C(=O)N2C[C@@H](C)N(C(=O)c3ccc(F)cc3F)[C@H](C)C2)c(F)c1`: the IC50 in data set [1] worked out at 1300 nM.
With `Cc1csc(NC(=O)C2CCN(C(=O)N(C)Cc3ccccc3)CC2)n1`, the 50% inhibitory concentration (IC50) in data set [1] worked out at 1500 nM. The hepatocyte CLint at 1 µM in data set [3] was determined as 35 µL/min/1e6 cells.
As a reminder, the Papp A→B is how fast a substance crosses the layer from the apical side. Take `COc1ccc(C(=O)N2[C@H](C)CN(C(=O)c3ccc4cc[nH]c4c3)C[C@H]2C)c(F)c1`: the IC50 in data set [1] is 66 nM; in data set [2] (read-out: IC50), 240 nM; in data set [6], at least 100000 nM. For the same compound, in data set [3], the hepatocyte CLint at 1 µM came out at 8.7 µL/min/1e6 cells. In addition, the Papp A→B at 2 h, 5 µM in data set [4] worked out at 12.3 ×10⁻⁶ cm/s. Further, the solubility kinetic in data set [5] came to 148 µM (≈ 60.6 µg/mL).
`CCOc1ccc(C(=O)N2C[C@@H](C)N(C(=O)c3ccc(OC)cc3F)[C@H](C)C2)c(F)c1`: the concentration for half-maximal inhibition (IC50) in data set [1] turned out to be 130 nM.
